Laboratory results taken from ChEMBL document CHEMBL1250524, “Novel imidazoline compounds as partial or full agonists of D2-like dopamine receptors inspired by I2-imidazoline binding sites ligand 2-BFI” (Bioorg Med Chem, 2010).

Columns and labels:
[1] = Displacement of [3H]YM-09-151-2 from D2-like receptor in pig striatal membrane; assay type: cell membranes, Sus scrofa, Striatum
Method in brief: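 Pig striatal membranes (about 200 µg protein) in Tris–HCl pH 7.4 with protease inhibitors, incubated to equilibrium (60 min, 30 °C) with 0.3 nM [3H]YM-09-151-2 and at least six compound concentrations. Nonspecific binding defined with 2.5 mM dopamine. Filtration, scintillation counting. IC50 converted to Ki by Cheng–Prusoff; 3–5 experiments in triplicate. Radioligand Kd 0.40 nM.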

[2] = molecular target: T1, Adrenergic receptor alpha-2 (Rattus norvegicus, UniProt P22086+P19328+P22909); experiment: Displacement of [3H]RX821002 from alpha2 adrenergic receptor in rat brain membrane; assay type: cell membranes
T1 sequence (P22086 whole entry): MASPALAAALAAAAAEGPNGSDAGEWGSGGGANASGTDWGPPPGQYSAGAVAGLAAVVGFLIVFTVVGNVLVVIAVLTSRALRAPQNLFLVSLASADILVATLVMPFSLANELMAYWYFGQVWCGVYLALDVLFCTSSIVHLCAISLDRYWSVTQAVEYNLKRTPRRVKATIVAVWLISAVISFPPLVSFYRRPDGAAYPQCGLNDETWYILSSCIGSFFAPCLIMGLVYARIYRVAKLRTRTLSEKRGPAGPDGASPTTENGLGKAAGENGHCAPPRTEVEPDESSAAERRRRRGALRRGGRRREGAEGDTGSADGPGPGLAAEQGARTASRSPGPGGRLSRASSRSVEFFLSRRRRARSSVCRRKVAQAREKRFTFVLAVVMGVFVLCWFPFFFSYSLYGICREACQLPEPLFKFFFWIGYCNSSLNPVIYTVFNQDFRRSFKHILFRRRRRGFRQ
T1 sequence (P19328 whole entry): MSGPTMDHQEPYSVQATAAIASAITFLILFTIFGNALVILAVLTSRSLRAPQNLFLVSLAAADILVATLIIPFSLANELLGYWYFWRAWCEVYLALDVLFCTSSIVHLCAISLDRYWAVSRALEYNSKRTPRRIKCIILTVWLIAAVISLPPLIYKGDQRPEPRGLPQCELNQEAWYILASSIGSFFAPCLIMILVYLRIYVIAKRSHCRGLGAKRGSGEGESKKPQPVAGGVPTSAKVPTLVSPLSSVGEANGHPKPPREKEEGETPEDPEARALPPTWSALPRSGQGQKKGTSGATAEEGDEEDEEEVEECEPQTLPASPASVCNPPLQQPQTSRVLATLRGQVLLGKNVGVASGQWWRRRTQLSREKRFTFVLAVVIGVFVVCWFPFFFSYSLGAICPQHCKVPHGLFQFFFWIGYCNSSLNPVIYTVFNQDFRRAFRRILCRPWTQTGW
T1 sequence (P22909 whole entry): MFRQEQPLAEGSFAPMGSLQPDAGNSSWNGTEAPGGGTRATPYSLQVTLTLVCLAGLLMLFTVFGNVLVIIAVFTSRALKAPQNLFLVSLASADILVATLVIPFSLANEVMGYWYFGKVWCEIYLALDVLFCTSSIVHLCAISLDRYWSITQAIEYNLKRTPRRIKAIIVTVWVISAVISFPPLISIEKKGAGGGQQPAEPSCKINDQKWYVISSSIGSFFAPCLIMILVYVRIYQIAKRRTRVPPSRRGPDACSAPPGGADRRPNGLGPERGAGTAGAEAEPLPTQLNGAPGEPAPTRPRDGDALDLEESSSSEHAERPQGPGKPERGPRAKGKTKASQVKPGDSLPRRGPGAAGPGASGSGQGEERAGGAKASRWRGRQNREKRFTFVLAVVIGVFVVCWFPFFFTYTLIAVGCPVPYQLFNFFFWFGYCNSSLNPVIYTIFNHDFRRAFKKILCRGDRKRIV

[3] = Displacement of [3H]2BFI from I2 imidazoline binding site in rat brain membrane; assay type: cell membranes
Method in brief: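 Rat whole-brain membranes (about 300 µg protein) incubated to equilibrium (30 min, room temperature) with 1 nM [3H]2-BFI and increasing compound concentrations in 50 mM Tris–HCl, 1 mM MgCl2, pH 7.4. Nonspecific binding defined with 10 µM BU224. Filtration, scintillation counting. At least six concentrations; IC50 converted to Ki by Cheng–Prusoff; 3–5 experiments in triplicate.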

[4] = Agonist activity at D2-like receptor in pig striatal membrane assessed as [35S]GTPgammaS binding; assay type: functional, cell membranes, Sus scrofa, Striatum
Method in brief: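 Porcine striatal membranes incubated 60 min at 30 °C in 50 mM Tris–HCl pH 7.4 with GDP, 5 mM MgCl2, 0.1 mM EDTA, 0.2 mM EGTA, 0.2 mM DTT, 150 mM NaCl, 0.2 nM [35S]GTPγS and six compound concentrations. Nonspecific binding defined with unlabeled GTPγS. Filtration, scintillation counting. EC50 by nonlinear regression, three independent experiments. Intrinsic activity set relative to dopamine %Emax = 1.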

Rattus norvegicus [5] = experiment: Anxiolytic-like activity in Wistar rat assessed as rearing activity at 0.0149 uM/kg, icv by open field test; assay type: functional
Method in brief: (§1)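 Male Wistar rats (200–225 g, 8 per group) given ip zolazepam/tiletamine anaesthesia before a cannula was implanted in the right lateral ventricle. Compound given icv at 0.0149 µM/kg; controls received physiological solution. Open field with two photocell rows: lower-row breaks counted as ambulatory episodes, upper-row breaks as rearing. Read-out is the % of episodes in the central area, mean ± SE.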

Rattus norvegicus [6] = experiment: Anxiolytic-like activity in Wistar rat assessed as ambulatory activity at 0.0149 uM/kg, icv by open field test; assay type: functional; method in brief: as §1
[7] = Displacement of [3H]SCH23390 from dopamine D1-like receptor pig striatal membrane

Ki [1] [µM] | Ki [2] [µM] | Ki [3] [µM] | EC50 [4] [µM] | Kd [7] [µM] | Structure (SMILES) | Activity (Rattus norvegicus [5]) [%] | Activity (Rattus norvegicus [6]) [%]
> 100 | 25.5 | > 100 |  |  | CCN1CCN=C1c1cc2cc(O)ccc2o1 |  | 
15.8 | 3.64 | 0.7 |  |  | CCCN1CCN=C1c1cc2cc(O)ccc2o1 |  | 
> 100 | 24.21 | 5.69 |  |  | Oc1cc2cc(C3=NCCN3)oc2cc1O |  | 
5 | 4.39 | 1.1 | 6.3 |  | Oc1ccc2oc(C3=NCCN3Cc3ccccc3)cc2c1 |  | 
18.5 | 4.43 | 10.4 | 11.9 |  | Oc1cc2cc(C3=NCCN3Cc3ccccc3)oc2cc1O |  | 

More lines, now with the values behind:

Structure (SMILES) | Ki [1] [µM] | Ki [2] [µM] | Ki [3] [µM] | EC50 [4] [µM] | Kd [7] [µM] | Activity (Rattus norvegicus [5]) [%] | Activity (Rattus norvegicus [6]) [%]
Oc1ccc2oc(C3=NCCN3)cc2c1 | > 100 | 2.95 | 0.0881 |  |  |  | 
CN1CCN=C1c1cc2cc(O)ccc2o1 | > 100 |  |  |  |  |  | 
Oc1ccc2cc(C3=NCCN3)oc2c1 | 14.5 | 11 | 0.076 | 5.7 |  |  | 
CCCN1CCN=C1c1cc2ccc(O)cc2o1 | 13.8 | 1.92 | 2.1 | 13.3 |  |  | 
CCCN1CCN=C1c1cc2cc(O)c(O)cc2o1 | > 100 | 10.16 | 28 |  |  |  | 
Oc1ccc2cc(C3=NCCN3Cc3ccccc3)oc2c1 | 5.66 | 2.08 | 5.78 | 5.8 |  | 2 | 6.3
c1ccc2oc(C3=NCCN3)cc2c1 | 47 |  | 0.0034 | 37.7 |  |  | 
NCCc1ccc(O)c(O)c1 [DOPAMINE] | 3.9 |  |  | 4.8 | 0.00133 |  | 
N[C@@H](Cc1ccc(O)c(O)c1)C(=O)O [LEVODOPA] |  |  |  |  |  | 2 | 5.7
